Measured values: ChEMBL document CHEMBL1122854, “Novel bis[1,6-dihydro-6,6-dimethyl-1,3,5-triazine-2,4-diamines] as antitrypanosomal agents” (1985)
Where “and” joins values, the source holds several entries; their conditions need not be identical. Equal values may be shown once.

Experiments:
[1] = test system: Mus musculus; assay: Antitrypanosomal activity was evaluated against Trypanosoma rhodesiense infections in mice, at dose 13 mg/kg, administered subcutaneously;Cures; format: functional; conditions: route subcutaneous
How it was run: (§1)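 IUR/HA Swiss mice (six weeks old, 30-32 g) infected i.p. with Wellcome CT strain T. rhodesiense. A single subcutaneous dose in peanut oil was given about 2 h after inoculation, with five mice per dose level. Positive control was stilbamidine or 2-hydroxystilbamidine isethionate at 40 mg/kg. Deaths before day 4 were scored toxic, and 30-day survivors cured.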

[2] = test system: Mus musculus; assay: Antitrypanosomal activity was evaluated against Trypanosoma rhodesiense infections in mice, at dose 6.6 mg/kg, administered subcutaneously;Cures; format: functional; conditions: route subcutaneous; how it was run: as §1
[3] = test system: Trypanosoma brucei rhodesiense; assay: Antitrypanosomal activity against Trypanosoma rhodesiense infections in mice, 424 mg/kg administered subcutaneously; format: functional; conditions: route subcutaneous; how it was run: as §1
[4] = test system: Mus musculus; assay: (§2) Antitrypanosomal activity was evaluated against Trypanosoma rhodesiense infections in mice, at dose 106 mg/kg, administered subcutaneously; format: functional; conditions: route subcutaneous; how it was run: as §1
[5] = test system: Trypanosoma brucei rhodesiense; assay: Anti-trypanosomal activity against Trypanosoma rhodesiense infections in mice, 26 mg/kg administered subcutaneously; format: functional; conditions: route subcutaneous
How it was run: (§3)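 Six-week-old IUR/HA Swiss mice (30-32 g), 5 per dose, infected ip with 0.5 mL of a 1:50 000 dilution of heparinized heart blood from donor mice infected 3 days before (Wellcome CT strain). Single sc dose in peanut oil about 2 h post-inoculation. Deaths before day 4 counted toxic. ΔMST versus untreated controls; survivors at 30 days counted cured.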

[6] = test system: Trypanosoma brucei rhodesiense; assay: Antitrypanosomal activity against Trypanosoma rhodesiense infections in mice, 3.3 mg/kg administered subcutaneously; format: functional; conditions: route subcutaneous; how it was run: as §3
[7] = test system: Trypanosoma brucei rhodesiense; assay: Antitrypanosomal activity against Trypanosoma rhodesiense infections in mice, 6.6 mg/kg administered subcutaneously; format: functional; conditions: route subcutaneous; how it was run: as §3
[8] = test system: Mus musculus; assay: Antitrypanosomal activity was evaluated against Trypanosoma rhodesiense infections in mice, at dose 13 mg/kg, administered subcutaneously;Toxic; format: functional; conditions: route subcutaneous; how it was run: as §1
[9] = test system: Trypanosoma brucei rhodesiense; assay: Antitrypanosomal activity was evaluated against Trypanosoma rhodesiense infections in mice, at dose 26 mg/kg, administered subcutaneously; format: functional; conditions: route subcutaneous; how it was run: as §1
[10] = test system: Trypanosoma brucei rhodesiense; assay: as §2; format: functional; conditions: route subcutaneous; how it was run: as §1
[11] = test system: Trypanosoma brucei rhodesiense; assay: Antitrypanosomal activity was evaluated against Trypanosoma rhodesiense infections in mice, at dose 1.6 mg/kg, administered subcutaneously; format: functional; conditions: route subcutaneous; how it was run: as §3
[12] = test system: Mus musculus; assay: Antitrypanosomal activity was evaluated against Trypanosoma rhodesiense infections in mice, at dose 0.8mg/kg, administered subcutaneously
[13] = test system: Mus musculus; assay: Antitrypanosomal activity was evaluated against Trypanosoma rhodesiense infections in mice, at dose 212 mg/kg, administered subcutaneously; Cures; format: functional; conditions: route subcutaneous; how it was run: as §1
[14] = test system: Mus musculus; assay: (§4) Antitrypanosomal activity was evaluated against Trypanosoma rhodesiense infections in mice, at dose 26 mg/kg, administered orally; Cures; format: functional
How it was run: (§5)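 Oral dosing of IUR/HA Swiss mice (six weeks old, 30-32 g) infected i.p. with Wellcome CT strain T. rhodesiense, with five mice per dose level. Survival was followed for 30 days. Deaths before day 4 were counted as toxic and 30-day survivors as cured. ΔMST is the difference in mean survival time between treated and control mice.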

[15] = test system: Mus musculus; assay: Antitrypanosomal activity was evaluated against Trypanosoma rhodesiense infections in mice, at dose 106 mg/kg, administered orally; Cures; format: functional; how it was run: as §5
[16] = test system: Mus musculus; assay: Antitrypanosomal activity was evaluated against Trypanosoma rhodesiense infections in mice, at dose 424 mg/kg, administered orally; Cures; format: functional; how it was run: as §5
[17] = test system: Mus musculus; assay: (§6) Antitrypanosomal activity was evaluated against Trypanosoma rhodesiense infections in mice, at dose 424 mg/kg, administered orally; format: functional; conditions: route oral, 424 mg/kg; how it was run: as §5
[18] = test system: Mus musculus; assay: Antitrypanosomal activity was evaluated against Trypanosoma rhodesiense infections in mice, at dose 106 mg/kg, administered orally; format: functional; conditions: route oral
[19] = test system: Trypanosoma brucei rhodesiense; assay: Antitrypanosomal activity was evaluated against Trypanosoma rhodesiense infections in mice, at dose 212 mg/kg, administered subcutaneously; format: functional; conditions: route subcutaneous; how it was run: as §3
[20] = test system: Mus musculus; assay: Antitrypanosomal activity was evaluated against Trypanosoma rhodesiense infections in mice, at dose 26 mg/kg, administered orally; format: functional; conditions: route oral
[21] = test system: Mus musculus; assay: as §4; format: functional; remark: listed apart in the source
[22] = test system: Mus musculus; assay: as §6; format: functional; conditions: route oral
[23] = test system: Mus musculus; assay: Antitrypanosomal activity was evaluated against Trypanosoma rhodesiense infections in mice, at dose 13 mg/kg, administered subcutaneously; format: functional; conditions: route subcutaneous; how it was run: as §3

## CC1(C)N=C(N)N=C(N)N1c1ccc(Oc2ccc(N3C(N)=NC(N)=NC3(C)C)cc2)cc1.Cl.Cl
[1]
  Cures: 2
[2]
  Cures: 1
[3]
  Toxic: 5
[4]
  Toxic: 5
[5]
  Delta MST: 5 days
[6]
  Delta MST: 4.2 days
[7]
  Delta MST: 5.3 days

## CC1(C)N=C(N)N=C(N)N1c1cccc(NC(=O)Nc2cccc(N3C(N)=NC(N)=NC3(C)C)c2)c1.Cl.Cl
[3]
  Toxic: 5
[8]
  Toxic: 3
[9]
  Toxic: 5
[10]
  Toxic: 5
[11]
  Delta MST: 0 days
[6]
  Delta MST: 0 days
[7]
  Delta MST: 0 days
[12]
  Delta MST: 0.2 days

## CC1(C)N=C(N)N=C(N)N1c1ccc(/N=N/c2ccc(N3C(N)=NC(N)=NC3(C)C)cc2)cc1.Cl.Cl
[13]
  Cures: 4
[14]
  Cures: 4 and 5
[15]
  Cures: 4 and 5
[16]
  Cures: 4
[17]
  Toxic: 2 and 1
[11]
  Delta MST: 0 days
[18]
  Delta MST: 5.9 days
[19]
  Delta MST: 0.9 days
[20]
  Delta MST: 1 days
[21]
  Delta MST: 1.9 days
[6]
  Delta MST: 0.2 days
[22]
  Delta MST: 0.1 days
[7]
  Delta MST: 1 days
[23]
  Delta MST: 1.6 days
